System: MS2 coat protein
Experiment: apparent Kd, MS2 coat protein; higher = weaker binding; RNA-MaP array; FMN 200 µM where present
Summary of the method: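 Designs were transcribed by stalled E. coli RNA polymerase on Illumina sequencing-chip clusters. They were titrated with SNAP-549-labelled MS2 coat protein from 0.7 or 1.5 nM, doubling to 3 µM, without and then with constant ligand. Buffer: 100 mM Tris-HCl pH 7.5, 80 mM KCl, 4 mM MgCl2, BSA, DTT, yeast tRNA, Tween-20. Green signal was normalised to red-channel RNA signal and control-cluster median Fmax. Apparent Kd is the median of filtered per-cluster binding-curve fits.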

[1] = designed as: OFF switch for flavin mononucleotide, no ligand
[2] = ligand present: flavin mononucleotide, designed as: OFF switch for flavin mononucleotide
[3] = designed as: ON switch for flavin mononucleotide, no ligand
[4] = ligand present: flavin mononucleotide, designed as: ON switch for flavin mononucleotide

| Sequence | apparent Kd [1] [nM] | apparent Kd [2] [nM] | apparent Kd [3] [nM] | apparent Kd [4] [nM] |
| --- | --- | --- | --- | --- |
| AAUAACAGAGGAUAUACUGUUUUAUGUGUUUGUUAUUUUGAACAUGAGGAUCACCCAUGUAGAAGGCUGAUUGA | 50 | 44.9 | – | – |
| AAAAAGUGAGGAUAUGCACUGUCCUGUAGACACGAGCAGUUGUAGAAGGCACAUGAGGAUCACCCAUGUUUAAA | 29.2 | 25.9 | – | – |
| GGUGUAUAUGAGAAGGCGAUCAUGAAACAUGAUCGAGGAUAUCAUGUAAACAUGAGGAUCACCCAUGUAUGGGAAUAUUGCACC | – | – | 133 | 15 |
| AUGAGGUCAGGAUAUGCAUGGCGGGACUUGCGUCGUGGCGUGCAGAAGGGACAUGAGGAUCACCCAUGUGGAGG | 177 | 249 | – | – |
| UGUCUUUGCACAGGAUAUCAUACAUGAGGAUCACCCAUGUCUAUAAAACAAUGAGAAGGGUGCGUGAUGUGGGCUGCUAUAGCG | – | – | 24.7 | 8.3 |
| AGCUAGGUAGGAUAUGCGUAAAUGUCGAAAGACGUAUUGGGACAUGAGGAUCACCCAUGUAGAAGGAUCUAGCA | 39.3 | 55.7 | – | – |
| AGACUGAAGCAAGGAUAUUGUAAGGUUAAUGUACAAGAAGGUGCUGUUUAUGUCUCUUAACAUGAGGAUCACCCAUGUUUUGGU | – | – | 23.9 | 19.9 |
| CGAGAUCUUGAGAAGGCAUAAUAUAUAAUACCACAUGUUUACAUGAGGAUCACCCAUGUUACCUAUGAGGAUAUCAGGAUUUCG | 18.5 | 16.1 | – | – |
| UUGUAACGAUUAGGAUAUUAUUAAUAGAACUUUAUGAUAUACAUGAGGAUCACCCAUGUUACUUUUAAGAAGGAAUCGUAUUAU | 24.4 | 18.3 | – | – |
| GAGUUACAUGAGGAUCACCCAUGUUGUUUUGGAUAAGGAUAUAUGGUAGGAAGAGGAAUGAUAGAAGGUAUUAGGG | – | – | 29.9 | 28.3 |
| GCCAUCGUAUGAGGAUAUGGCACCGAAACGGUGCCAGAAGGCAUGUCAAUCGACAUGAGGAUCACCCAUGUGUUAUCGAUGGCA | – | – | 305 | 25.1 |
| GGAUAGUGAGGAUAUCGAUGUUAGGAGGAUGAGGUAGGAUGCGAGAAGGCACAUGAGGAUCACCCAUGUAUGGU | 48.8 | 38.8 | – | – |
| AGUACUCAAAGAGUACCCAUACGGACAUGAGGAUCACCCAUGUAGGAUAUGCUACUCAAAGAGUAGUAGAAGGACAUAUUCCUC | 9.52 | 20.3 | – | – |
| UGGUACUAGGGAGGAUAUGGGAAGAUACAUGAGGAUCACCCAUGUUUAAGAAUGCCGAGAGGCAACUAGAAGGCCCUAGUGCCU | – | – | 432 | 19.2 |
| AAUAUGUUGCAGAAGGUUAUAUUUAUAACGUUCCUCAUGACAUGAGGAUCACCCAUGUAAUUGUUGAAGGAUAUGCAAUAUAUU | 5.41 | 5.62 | – | – |
| CUCUUGUGAGGAUAUCAGGUGUGCUAGCGUACUGGUACAUCUGAGAAGGCACAUGAGGAUCACCCAUGUUUCUU | 97.7 | 72.3 | – | – |
| GCCGAAAAUGUGAGGAUAUACCUAUGGAAACAUAGGUAGAAGGCACAUGAGGAUCACCCAUGUGUCCAAACGGC | 19.9 | 64.6 | – | – |
| CCUGCACAUGAGGAUCACCCAUGUCAGGAUAUCUCGCCGUCGGCUUGCCGACGGUAUUAGAGAAGGGACACGGG | 29.3 | 26 | – | – |
| UUAUUUUGUCAAGGAUAUGUAGUAUUGAUCUGAAAACAUGAGGAUCACCCAUGUAUAUGGUGGGAACAGAAGGUGAAUGUUGAA | 658 | 845 | – | – |
| GGAUAGGACAGAGGAUAUACGUGCUAGAGAUACUAGCAAAAUUUACUCACAUGAGGAUCACCCAUGUAGAAGGCUGUCCUAUCG | 5.09 | 22.2 | – | – |
| GUAGCAUACCGAGGAUAUUCAUACCGGAAACGGACAUGAGGAUCACCCAUGUUACGAAAGUAUUGGGAGAAGGCGGAAUGCUAC | – | – | 135 | 22.6 |

| Sequence | apparent Kd [1] [nM] | apparent Kd [2] [nM] | apparent Kd [3] [nM] | apparent Kd [4] [nM] |
| --- | --- | --- | --- | --- |
| CCGCAAAUGUAGGAUAUCGUAUCGGAUACGAUACGAGAAGGGCAUACAUGAGGAUCACCCAUGUGUCCUAGCGG | 14.6 | 15.7 | – | – |
| UACCUCUCAGGAUAUGAGCAGCAGGACAUGAGGAUCACCCAUGUUAUAUAGGGUCCUGGUUUAGAAGGGAGCGAAU | 26 | 28.1 | – | – |
| AUUAUACAUGAGGAUCACCCAUGUAAUUAAUUAAUUAAGAUCUAGGAUAUCAGCUCGAUUAGAGCUGAGAAGGAGAUCACAUGU | – | – | 29.9 | 18.7 |
| UUGUUGUGUGUAGGAUAUGCAUAUUAUUAUUAUGCAGAAGGACAUGAGGAUCACCCAUGUAUAUUAUUAUUAUAUAUUAUAUAU | 31.1 | 36.6 | – | – |
| GGAGACCUCACAGGAUAUGCUGGACUUUGUCCAGCAGAAGGGUGAACACAUGAGGAUCACCCAUGUGGUCUCCAAAUAUUUAAU | – | – | 816 | 74.2 |
| GUAGUACAUGAGGAUCACCCAUGUGUGGGCGCAUGAGGAUAUGUCCGUACCUGGCGUACGAUAGAAGGCAUGGUGC | – | – | 52.8 | 29.3 |
| AGCAUGUAAGGAUAUGCAACACGACGUUCAAUCGUCGUGCCGCAGAAGGUACAUGAGGAUCACCCAUGUGCUCC | 104 | 129 | – | – |
| GCCUCACAUGAGGAUCACCCAUGUCAGGAUAUAGGAGGCGAUAGAAAUCCUACCGCCGCUAGAAGGGACUGGCA | 39.8 | 91.2 | – | – |
| GGUCUUCAAGUCAGGAUAUCGUCUGGUCGGUCUGGCGAGAAGGGACAUGAGGAUCACCCAUGUCGUCUCAUCAG | 25.5 | 40.2 | – | – |
| GGAUUUGUUCCAAUUUCGGUGAGUAAGGAUAUGCAUGGCAUACAUGAGGAUCACCCAUGUUGUCGGCAGAAGGUGCCACAACGU | – | – | 59.4 | 15.2 |
| GUUGUGUGAGGAUAUGCCUGGCCGUGUGGCCGGUUUGGGUGGCAGAAGGUACAUGAGGAUCACCCAUGUACGGG | 105 | 107 | – | – |
| GGUGGUUGAGGAUAUACGAACAUGUCGCCAGAUGUCAUGGUACAUGAGGAUCACCCAUGUAGAAGGUGGUUGUC | 357 | 576 | – | – |
| UUUGUGUCAGGAUAUGAGUAGUAGAACAAUAGUACUACUACUCAGAAGGGACAUGAGGAUCACCCAUGUUCCUC | 19.3 | 88.3 | – | – |
| GAUUCACAUGAGGAUCACCCAUGUCGUUAUAUGGGAGGAUAUACGUGGACCGUAGUCCGCGUAGAAGGCCUAAUUG | – | – | 378 | 81.2 |
| UGGUACUAGGGAGGAUAUGGGAAGAUACAUGAGGAUCACCCAUGUUGAAGAAUGCCGAGAGGCAACUAGAAGGCCCUAGUACCU | – | – | 137 | 9.13 |
| CGCAUGGAGGGAGGAUAUGACAUGAGGAUCACCCAUGUAAAGGAUCCGACGUCAGAAGGCCCUAAGAAUUUACACAUUCUCUUA | 119 | 26.7 | – | – |
| ACCUUACAUGAGGAUCACCCAUGUUAGGAUAUCUCGCCCGCGCAAACACAGCGCAGGCAGAGAAGGGACGCGGG | 31.8 | 32.8 | – | – |
| GGCCUACGAGGAUAUCGCUAGCGGGACAUGAGGAUCACCCAUGUGUCGGACCGCGUCAUGCGAGAAGGUGUAAUGA | 17.6 | 18.4 | – | – |
| GUUACAUGAGGAUCACCCAUGUAUGUGUGGGAGUAAGUGUCUUAGGAUAUCUAUUAUUUAAAUUAAGAGAAGGAAGAUUGUUGU | – | – | 123 | 137 |
| CGAUAUGAUAGAGGAUAUGUUUAACAUGAGGAUCACCCAUGUGACAUGGGAUUAAUAUAUAACUUACAGAAGGCUAUUCAAUCG | 34.4 | 52.4 | – | – |
| GUGCCUAUCUGAGGAUAUCAACGCACUUGAGCGUGAGAAGGCAGAGGUACAUGAGGAUCACCCAUGUCCUCCAUAAAAUAAAAG | 6.65 | 14.1 | – | – |

— the EternaBench riboswitch data
